According to ChEMBL document CHEMBL1133845, “N-propargyl-2-alkynylbenzothiazolium aza-enediynes: role of the 2-alkynylbenzothiazolium functionality in DNA cleavage” (Bioorg Med Chem Lett, 2001):

Assay: Normalized percent cleavage of DNA from cleavage reactions (20 h) containing 100 μM compound and 50 μM (bp) supercoiled DNA at pH 9.0 in 20 mM TRIS buffer
Summary of the method: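 Supercoiled ΦX174 DNA (50 μM bp) incubated with 100 μM compound in 20 mM TRIS, pH 9, for 20 h at 37 °C. Relaxed circular (Form II) and linear (Form III) DNA resolved on agarose gel and expressed as normalized percent cleavage. Mean ± SD over separate determinations.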

Point of comparison: `C#CC[n+]1c(C#Cc2ccccc2)sc2ccccc21`, DNA cleavage 40%. Against it:
- C(#Cc1nc2ccccc2s1)c1ccccc1 — lower, 0%
- C#CC[n+]1c(C#Cc2ccc(C)cc2)sc2ccccc21 — higher, 42%
- C#CC[n+]1c(C#C[Si](C(C)C)(C(C)C)C(C)C)sc2ccccc21 — lower, 7%
- C#CC[n+]1c(C#C[Si](C)(C)C)sc2ccccc21 — lower, 33%
- C[n+]1c(C#Cc2ccccc2)sc2ccccc21 — higher, 48%
